Measured values collected from several papers.
Compare with care: the assays were run in different laboratories.
Target: Serine/threonine-protein kinase 32C (STK32C, Homo sapiens, UniProt Q86UX6)

`CN(C)c1nccc(-c2cnn3ncccc23)n1` has a remaining binding of 100% (binding; 1 µM).
With `CC(=O)N1CCC(c2ccc(C(=O)NC(=N)N)cc2C(F)(F)F)CC1` the remaining binding was 100% (cell-free assay; competition with immobilised ligand; 1 µM).
`Cc1cnc(Nc2ccc(C(=O)N3CCC(N4CCCC4)CC3)cc2)nc1-c1cc2ccccc2s1` has a remaining binding of 100% (binding; competition with immobilised ligand; 1 µM).
`CC(C)(C)c1ccc(-c2nc(CBr)nn2-c2cccc(O)c2)cc1` has a remaining binding of 54% (cell-free assay; competition with immobilised ligand; 10 µM).
`CNC(=O)Nc1ccc2c(c1)[C@@]1(CC2)OC(=O)N(CC(=O)N(Cc2ccc(F)cc2)[C@@H](C)C(F)(F)F)C1=O` has a remaining binding of 100% (cell-free assay; competition with immobilised ligand; 1 µM).
`O=C(c1ccc(Nc2nccc(-c3cc4ccccc4s3)n2)cc1)N1CCC(N2CCCC2)CC1` has a remaining binding of 100% (binding; competition with immobilised ligand; 1 µM).
For `N#Cc1ccccc1CSc1nnc2c(n1)[nH]c1ccccc12`, the remaining binding was 83% (binding; competition with immobilised ligand; 10 µM).
For `C=CC(=O)N1CCC(C(=O)NCC(=O)N2CCN(c3nc(-c4cnc(N)nc4C(F)F)nc(N4CCOCC4)n3)CC2)CC1`, the remaining binding was 99% (binding; competition with immobilised ligand; 1 µM).
For `CS(=O)(=O)N1CCCC(NC(=O)[C@H](CCC2CCCCC2)NC(=O)c2ccc(CNc3ncnc4c3nnn4-c3ccccc3)cc2)C1` (some centres unmarked), the remaining binding was 100% (cell-free assay; competition with immobilised ligand; 0.1 µM).
`COc1cnc(Nc2cccc(S(N)(=O)=O)c2)nc1N1CCN(c2ccccc2)C(=O)C1` gave a remaining binding of 100% (binding; competition with immobilised ligand; 1 µM).
For `CO[C@H]1CC[C@H](CNc2ccc(S(=O)(=O)NC(=O)c3ccc(N4CCN(CC5=C(c6ccc(Cl)cc6)CC(C)(C)CC5)CC4)cc3Oc3cnc4[nH]ccc4c3)cc2[N+](=O)[O-])CC1`, the remaining binding was 54% (cell-free assay; competition with immobilised ligand; 1 µM).
With `N[C@H]1CCN(c2nccc(-c3cnn4ncccc34)n2)C1` the remaining binding was 97% (binding; 1 µM).
The remaining binding of `C[C@@H](c1ccc(-n2cnc3c(N)ncnc32)cc1)N1CCc2nn(C)c(Cc3ccccc3)c2C1=O` is reported as 89% (binding; competition with immobilised ligand; 0.1 µM).
For `CN(CCCC(F)(F)F)c1nccc(-c2cnn3ncccc23)n1`, the remaining binding was 65% (binding; 1 µM).
For `O=C(N[C@H]1CCCCC/C=C\C2C[C@@]2(C(=O)O)NC(=O)[C@@H]2C[C@@H](Oc3ccncc3)CN2C1=O)OC1CCCC1` (some centres unmarked), the remaining binding was 100% (binding; competition with immobilised ligand; 1 µM).
`C[C@H]1CCN(c2nccc(-c3cnn4ncccc34)n2)C1` gave a remaining binding of 100% (binding; 1 µM).
`c1cncc(-c2cccc(Nc3nccc(NC4CCCCC4)n3)c2)c1` has a remaining binding of 55% (binding; competition with immobilised ligand; 10 µM).
